Results from ChEMBL document CHEMBL1240482, “Synthesis and antiproliferative evaluation of certain indeno[1,2-c]quinoline derivatives. Part 2” (J Med Chem, 2010).
Active and inactive are the calls of the source. The calls are words filed in the database; no cut-off is given here.

Legend:
SAS [1] = test: Cytotoxicity against human SAS cells after 48 hrs by MTT assay; assay type: functional
Outline: (§1)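 Cells grown in DMEM with 10% FBS at 37 °C and 5% CO2, seeded at 5 × 10^3 per well and allowed 24 h before drug. Serial dilutions from DMSO stocks applied for 48 h. MTT (2 mg/mL in PBS) added for 2 h, formazan dissolved in DMSO, absorbance read at 570 nm. GI50 interpolated by linear regression from at least three points in the 20-80% range; three independent experiments.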

A549 = test: Cytotoxicity against human A549 cells after 48 hrs by MTT assay; assay type: functional; details: A549, 48 h; outline: as §1
PC-3 = test: Cytotoxicity against human PC3 cells after 48 hrs by MTT assay; assay type: functional; details: PC-3, 48 h; outline: as §1
[2] = Cytotoxicity against human SKHep cells after 48 hrs by MTT assay; assay type: functional; outline: as §1
[3] = Cytotoxicity against human BT-483 cells after 48 hrs by MTT assay; assay type: functional; details: BT-483, 48 h; outline: as §1
[4] = Cytotoxicity against human Detroit 551 cells after 48 hrs by MTT assay; assay type: cell-based; outline: as §1
SAS [5] = test: Selectivity index, ratio of IC50 for human Detroit 551 cells to IC50 for human SAS cells; assay type: functional
Detroit 551 [6] = test: Selectivity index, ratio of IC50 for human Detroit 551 cells to IC50 for human PC3 cells; assay type: functional
Detroit 551 [7] = test: Selectivity index, ratio of IC50 for human Detroit 551 cells to IC50 for human SKHep cells; assay type: functional
Detroit 551 [8] = test: Selectivity index, ratio of IC50 for human Detroit 551 cells to IC50 for human BT-483 cells; assay type: functional
Nucleic Acid = test: Binding affinity to pBR322; assay type: nucleic-acid assay; details: Escherichia coli
Homo sapiens = species: Homo sapiens; test: Inhibition of human topoisomerase 2 assessed as decrease in pBR322 mobility on agarose gel at 10 uM by electrophoresis
Outline: (§2)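 Enzyme preincubated with compound before DNA addition; reaction run 30 min at 37 °C and stopped with SDS. Products resolved on 1% agarose, stained with ethidium bromide, quantified by densitometry.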

[9] = Inhibition of human topoisomerase 2 assessed as decrease in pBR322 mobility on agarose gel by electrophoresis; outline: as §2
[10] = Cell cycle arrest in human BT-483 cells assessed as accumulation at sub-G1 phase at 1 uM after 24 hrs by flow cytometry; assay type: functional, cell-based
Outline: (§3)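 BT483 cells exposed to 0, 1, 3 or 10 μM for 24 h, then stained with propidium iodide and analysed for DNA content by flow cytometry. The subdiploid (sub-G1) peak, expressed as a percentage of the whole population, is scored as apoptotic.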

[11] = Cell cycle arrest in human BT-483 cells assessed as accumulation at sub-G1 phase at 3 uM after 24 hrs by flow cytometry; assay type: functional, cell-based; outline: as §3
[12] = Cell cycle arrest in human BT-483 cells assessed as accumulation at sub-G1 phase at 10 uM after 24 hrs by flow cytometry; assay type: functional, cell-based; outline: as §3
[13] = AUC (0 to infinity) in CD1 mouse at 2 mg/ kg, iv; assay type: ADME, organism-based; design: time infinity, dose 2 mg/ kg, route intravenous; details: plasma
Outline: (§4)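 Fasted male CD-1 (Crl.) mice, 22-24 g; single tail-vein bolus of 2.0 mg/kg in PEG400/ethanol/water (30/5/65), 10 mL/kg. Cardiac-puncture blood into K-EDTA at 0-27 h, three mice per time point; plasma analysed by LC-MS/MS after acetonitrile precipitation. Parameters calculated from mean plasma concentrations.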

[14] = Mean retention time in CD1 mouse at 2 mg/ kg, iv; assay type: ADME, organism-based; design: dose 2 mg/ kg, route intravenous; details: in vivo; outline: as §4
[15] = Clearance in CD1 mouse at 2 mg/ kg, iv; assay type: ADME, organism-based; design: dose 2 mg/ kg, route intravenous; details: in vivo; outline: as §4
[16] = Volume of distribution at steady state in CD1 mouse at 2 mg/ kg, iv; assay type: ADME, organism-based; design: dose 2 mg/ kg, route intravenous; details: in vivo, read-out: Vdss; outline: as §4
[17] = Apparent volume of distribution in CD1 mouse at 2 mg/ kg, iv; assay type: ADME, organism-based; design: dose 2 mg/ kg, route intravenous; details: in vivo, read-out: Vz; outline: as §4
[18] = Half life in CD1 mouse at 2 mg/ kg, iv; assay type: ADME, organism-based; design: dose 2 mg/ kg, route intravenous; details: in vivo; outline: as §4
[19] = Cmax in CD1 mouse at 20 mg/ kg, po; assay type: ADME, organism-based; design: dose 20 mg/ kg, route oral; details: in vivo
Outline: (§5)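 Male CD-1 (Crl.) mice, 22-24 g, fasted 4 h before dosing; single oral gavage of 20 mg/kg as a suspension in 0.5% methylcellulose/water, 10 mL/kg. Cardiac-puncture plasma (K-EDTA) taken predose to 27 h, three mice per time point; LC-MS/MS quantification.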

[20] = AUC (0 to infinity) in CD1 mouse at 20 mg/ kg, po; assay type: ADME, organism-based; design: time infinity, dose 20 mg/ kg, route oral; details: plasma; outline: as §5
[21] = Tmax in CD1 mouse at 20 mg/ kg, po; assay type: ADME, organism-based; design: dose 20 mg/ kg, route oral; details: in vivo; outline: as §5
[22] = Half life in CD1 mouse at 20 mg/ kg, po; assay type: ADME, organism-based; design: dose 20 mg/ kg, route oral; details: in vivo; outline: as §5
[23] = Oral bioavailability in CD1 mouse at 20 mg/ kg, po; assay type: ADME, organism-based; details: in vivo; outline: as §5
BT-483 = test: Antitumor activity against human BT-483 cells xenografted in BALB/c athymic mouse assessed as reduction in tumor size at 10 to 20 mg/kg, iv; assay type: functional, organism-based
Outline: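 Balb/C athymic nude mice, 6-8 weeks, about 20 g, given subcutaneous BT483 breast cancer cells. Once tumours averaged about 500 mm3, dosed iv at 10 or 20 mg/kg once daily for 14 days, in a cosolvent formulation diluted in 5% dextrose; vehicle controls; three animals per group. Caliper volume taken as width × length × height.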

Mus musculus [24] = test: Toxicity to BALB/c mouse assessed as survival rate at 20 mg/kg, iv; assay type: organism-based; design: dose 20 mg/kg, route intravenous; details: in vivo
Outline: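 Balb/C athymic nude mice (6-8 weeks, ~20 g) bearing subcutaneous BT483 breast xenografts (0.5 × 10^6 cells). Treatment began at ~500 mm3 tumour volume: cosolvent formulation diluted in 5% dextrose, iv at 10 or 20 mg/kg once daily for 14 days; controls received vehicle. 3 animals per group. Survival was assessed by Kaplan-Meier analysis at study end, p < 0.05.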

Mus musculus [25] = test: Toxicity to BALB/c mouse assessed as change in body weight at 20 mg/kg, iv; assay type: organism-based; design: dose 20 mg/kg, route intravenous; details: in vivo
Outline: (§6)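 BALB/c mice, 3 per group, randomized by body weight (stratified). Dosed iv via tail vein at 10, 20 or 40 mg/kg in PEG 400/ethanol/water (20/20/60), once every 3 days for 2 weeks; solvent controls. Weighed throughout. After a 24 h fast, heart blood was drawn under ether; GOT, GPT, BUN and creatinine were measured on an analyzer. Liver and kidney taken for H&E.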

Mus musculus [26] = test: Toxicity to BALB/c mouse assessed as change in glutamic oxalacetic transaminase at 20 mg/kg, iv; assay type: organism-based; design: dose 20 mg/kg, route intravenous; details: in vivo; outline: as §6
Mus musculus [27] = test: Toxicity to BALB/c mouse assessed as change in glutamic pyruvate transaminase at 20 mg/kg, iv; assay type: organism-based; design: dose 20 mg/kg, route intravenous; details: in vivo; outline: as §6
Mus musculus [28] = test: Toxicity to BALB/c mouse assessed as change in blood urea nitrogen at 20 mg/kg, iv; assay type: organism-based; design: dose 20 mg/kg, route intravenous; details: in vivo; outline: as §6

COc1ccc2c(c1)/C(=N\OCCN1CCCC1)c1c-2c(O)nc2ccccc12
GI50 (SAS [1]): 840 nM | GI50 (A549): 890 nM | GI50 (PC-3): 1830 nM | GI50 [2]: 1240 nM | GI50 [3]: 790 nM | GI50 at 48 h [4]: 12400 nM | RatioGI50 (SAS [5]): 14.81 | RatioGI50 (Detroit 551 [6]): 6.8 | RatioGI50 (Detroit 551 [7]): 10.03 | RatioGI50 (Detroit 551 [8]): 15.75 | Activity (Nucleic Acid): Active | inhibition (Homo sapiens): 60% | IC50 [9]: 8260 nM | Activity [10]: 43% | Activity [11]: 58% | Activity [12]: 88% | AUC(0-inf) [13]: 172 ng·h/mL | MRT [14]: 1.1 h | clearance [15]: 193 mL/min/kg | Vd [16]: 12.3 L/kg | Vd [17]: 25.5 L/kg | half-life [18]: 1.5 h | Cmax [19]: 63 ng/mL | AUC(0-inf) [20]: 187 ng·h/mL | Tmax [21]: 1 h | half-life [22]: 2.2 h | bioavailability [23]: 10.9% | Activity (BT-483): Active | Activity (Mus musculus [24]): Non-toxic | Activity (Mus musculus [25]): Non-toxic | Activity (Mus musculus [26]): Non-toxic | Activity (Mus musculus [27]): Non-toxic | Activity (Mus musculus [28]): Non-toxic
